Data published in ChEMBL document CHEMBL5058577, “EUbOPEN Chemogenomics Library 2 (Multiplex)” (2022).

Test system: HEK-293T
Assay: Multiplex assay against HEK293T
Type: toxicity, cell-based
Settings: human
Procedure, shortened: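 At seeding, live cells were stained with Hoechst33342, BioTracker Green Microtubule Cytoskeleton Dye, MitoTracker Red and Annexin V Alexa Fluor 680. After compound addition they were imaged on a CQ1 microscope at 37°C and 5% CO2, and CellPathfinder machine-learning gating sorted them into Hoechst high-intensity objects or normal cells, with normal cells further split into healthy, pyknosed or fragmented nuclei and pyknosed cells into mitotic or apoptotic. Tubulin, mitochondrial-mass and membrane-permeability phenotypes are given as per cents of cells with healthy nuclei.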

[1] = 12 h, 1 µM, compound concentration 1 uM, replicate 1
[2] = 12 h, 1 µM, compound concentration 1 uM, replicate 2
[3] = 12 h, 10 µM, compound concentration 10 uM, replicate 1
[4] = 12 h, 10 µM, compound concentration 10 uM, replicate 2
[5] = 24 h, 1 µM, compound concentration 1 uM, replicate 1
[6] = 24 h, 1 µM, compound concentration 1 uM, replicate 2
[7] = 24 h, 10 µM, compound concentration 10 uM, replicate 1
[8] = 24 h, 10 µM, compound concentration 10 uM, replicate 2
[9] = 48 h, 1 µM, compound concentration 1 uM, replicate 1
[10] = 48 h, 1 µM, compound concentration 1 uM, replicate 2
[11] = 48 h, 10 µM, compound concentration 10 uM, replicate 1
[12] = 48 h, 10 µM, compound concentration 10 uM, replicate 2

CN1CCN(c2nc3cc(C(F)(F)F)ccc3n3cccc23)CC1.O=C(O)/C=C\C(=O)O.O=C(O)/C=C\C(=O)O
Population Apoptotic (%) [1]: 37%
Population Fragmented Nuclei (%) [1]: 5%
Population Healthy Nuclei (%) [1]: 80%
Population Hoechst High Intensity Objects (%) [1]: 10%
Population Membrane Permeable-Phenotype (%) [1]: 0%
Population Mitochondria Different-Phenotype (%) [1]: 48%
Population Mitotic Cells (%) [1]: 62%
Population Normal (%) [1]: 89%
Population Pyknosed Nuclei (%) [1]: 13%
Population Tubulin-Different-Phenotype (%) [1]: 33%
Total Cell Count [1]: 438
Population Apoptotic (%) [2]: 53%
Population Fragmented Nuclei (%) [2]: 8%
Population Healthy Nuclei (%) [2]: 77%
Population Hoechst High Intensity Objects (%) [2]: 5%
Population Mitochondria Different-Phenotype (%) [2]: 76%
Population Mitotic Cells (%) [2]: 46%
Population Normal (%) [2]: 94%
Population Pyknosed Nuclei (%) [2]: 14%
Population Tubulin-Different-Phenotype (%) [2]: 35%
Total Cell Count [2]: 332
Population Apoptotic (%) [3]: 68%
Population Fragmented Nuclei (%) [3]: 7%
Population Healthy Nuclei (%) [3]: 76%
Population Hoechst High Intensity Objects (%) [3]: 14%
Population Membrane Permeable-Phenotype (%) [3]: 0%
Population Mitochondria Different-Phenotype (%) [3]: 73%
Population Mitotic Cells (%) [3]: 31%
Population Normal (%) [3]: 85%
Population Pyknosed Nuclei (%) [3]: 15%
Population Tubulin-Different-Phenotype (%) [3]: 64%
Total Cell Count [3]: 396
Population Apoptotic (%) [4]: 64%
Population Fragmented Nuclei (%) [4]: 5%
Population Hoechst High Intensity Objects (%) [4]: 9%
Population Mitochondria Different-Phenotype (%) [4]: 89%
Population Mitotic Cells (%) [4]: 35%
Population Normal (%) [4]: 90%
Population Pyknosed Nuclei (%) [4]: 18%
Population Tubulin-Different-Phenotype (%) [4]: 66%
Total Cell Count [4]: 286
Population Apoptotic (%) [5]: 33%
Population Fragmented Nuclei (%) [5]: 9%
Population Healthy Nuclei (%) [5]: 81%
Population Hoechst High Intensity Objects (%) [5]: 6%
Population Membrane Permeable-Phenotype (%) [5]: 1%
Population Mitochondria Different-Phenotype (%) [5]: 30%
Population Mitotic Cells (%) [5]: 66%
Population Normal (%) [5]: 93%
Population Pyknosed Nuclei (%) [5]: 9%
Population Tubulin-Different-Phenotype (%) [5]: 24%
Total Cell Count [5]: 557
Population Apoptotic (%) [6]: 54%
Population Fragmented Nuclei (%) [6]: 6%
Population Healthy Nuclei (%) [6]: 83%
Population Membrane Permeable-Phenotype (%) [6]: 0%
Population Mitochondria Different-Phenotype (%) [6]: 50%
Population Mitotic Cells (%) [6]: 45%
Population Pyknosed Nuclei (%) [6]: 10%
Population Tubulin-Different-Phenotype (%) [6]: 25%
Total Cell Count [6]: 390
Population Apoptotic (%) [7]: 41%
Population Fragmented Nuclei (%) [7]: 8%
Population Healthy Nuclei (%) [7]: 77%
Population Hoechst High Intensity Objects (%) [7]: 9%
Population Membrane Permeable-Phenotype (%) [7]: 0%
Population Mitochondria Different-Phenotype (%) [7]: 65%
Population Mitotic Cells (%) [7]: 58%
Population Normal (%) [7]: 90%
Population Pyknosed Nuclei (%) [7]: 13%
Population Tubulin-Different-Phenotype (%) [7]: 62%
Total Cell Count [7]: 490
Population Apoptotic (%) [8]: 63%
Population Fragmented Nuclei (%) [8]: 10%
Population Healthy Nuclei (%) [8]: 78%
Population Hoechst High Intensity Objects (%) [8]: 7%
Population Mitochondria Different-Phenotype (%) [8]: 79%
Population Mitotic Cells (%) [8]: 36%
Population Normal (%) [8]: 92%
Population Pyknosed Nuclei (%) [8]: 10%
Population Tubulin-Different-Phenotype (%) [8]: 58%
Total Cell Count [8]: 378
Population Apoptotic (%) [9]: 20%
Population Fragmented Nuclei (%) [9]: 13%
Population Healthy Nuclei (%) [9]: 78%
Population Hoechst High Intensity Objects (%) [9]: 3%
Population Membrane Permeable-Phenotype (%) [9]: 2%
Population Mitochondria Different-Phenotype (%) [9]: 17%
Population Mitotic Cells (%) [9]: 79%
Population Normal (%) [9]: 96%
Population Pyknosed Nuclei (%) [9]: 7%
Population Tubulin-Different-Phenotype (%) [9]: 17%
Total Cell Count [9]: 915
Population Apoptotic (%) [10]: 37%
Population Healthy Nuclei (%) [10]: 79%
Population Hoechst High Intensity Objects (%) [10]: 5%
Population Membrane Permeable-Phenotype (%) [10]: 0%
Population Mitochondria Different-Phenotype (%) [10]: 42%
Population Mitotic Cells (%) [10]: 62%
Population Normal (%) [10]: 94%
Population Tubulin-Different-Phenotype (%) [10]: 21%
Total Cell Count [10]: 535
Population Apoptotic (%) [11]: 50%
Population Fragmented Nuclei (%) [11]: 15%
Population Healthy Nuclei (%) [11]: 75%
Population Hoechst High Intensity Objects (%) [11]: 10%
Population Membrane Permeable-Phenotype (%) [11]: 2%
Population Mitochondria Different-Phenotype (%) [11]: 41%
Population Mitotic Cells (%) [11]: 50%
Population Normal (%) [11]: 89%
Population Pyknosed Nuclei (%) [11]: 8%
Population Tubulin-Different-Phenotype (%) [11]: 44%
Total Cell Count [11]: 672
Population Apoptotic (%) [12]: 52%
Population Fragmented Nuclei (%) [12]: 11%
Population Healthy Nuclei (%) [12]: 77%
Population Hoechst High Intensity Objects (%) [12]: 12%
Population Membrane Permeable-Phenotype (%) [12]: 0%
Population Mitochondria Different-Phenotype (%) [12]: 65%
Population Mitotic Cells (%) [12]: 47%
Population Normal (%) [12]: 87%
Population Pyknosed Nuclei (%) [12]: 10%
Population Tubulin-Different-Phenotype (%) [12]: 56%
Total Cell Count [12]: 472

Cc1ccc(C(C)(O)c2nc3ccccc3s2)c(C)c1 (stereo unspecified)
Population Apoptotic (%) [1]: 30%
Population Fragmented Nuclei (%) [1]: 19%
Population Healthy Nuclei (%) [1]: 72%
Population Hoechst High Intensity Objects (%) [1]: 4%
Population Membrane Permeable-Phenotype (%) [1]: 1%
Population Mitochondria Different-Phenotype (%) [1]: 36%
Population Mitotic Cells (%) [1]: 70%
Population Normal (%) [1]: 95%
Population Pyknosed Nuclei (%) [1]: 8%
Population Tubulin-Different-Phenotype (%) [1]: 30%
Total Cell Count [1]: 483
Population Apoptotic (%) [2]: 41%
Population Fragmented Nuclei (%) [2]: 4%
Population Healthy Nuclei (%) [2]: 79%
Population Hoechst High Intensity Objects (%) [2]: 5%
Population Membrane Permeable-Phenotype (%) [2]: 0%
Population Mitochondria Different-Phenotype (%) [2]: 63%
Population Mitotic Cells (%) [2]: 58%
Population Normal (%) [2]: 94%
Population Pyknosed Nuclei (%) [2]: 16%
Population Tubulin-Different-Phenotype (%) [2]: 25%
Total Cell Count [2]: 308
Population Apoptotic (%) [3]: 56%
Population Fragmented Nuclei (%) [3]: 5%
Population Healthy Nuclei (%) [3]: 82%
Population Hoechst High Intensity Objects (%) [3]: 8%
Population Membrane Permeable-Phenotype (%) [3]: 0%
Population Mitochondria Different-Phenotype (%) [3]: 62%
Population Mitotic Cells (%) [3]: 43%
Population Normal (%) [3]: 91%
Population Pyknosed Nuclei (%) [3]: 12%
Population Tubulin-Different-Phenotype (%) [3]: 44%
Total Cell Count [3]: 412
Population Apoptotic (%) [4]: 36%
Population Fragmented Nuclei (%) [4]: 7%
Population Healthy Nuclei (%) [4]: 78%
Population Hoechst High Intensity Objects (%) [4]: 7%
Population Mitochondria Different-Phenotype (%) [4]: 72%
Population Mitotic Cells (%) [4]: 63%
Population Normal (%) [4]: 92%
Population Pyknosed Nuclei (%) [4]: 13%
Population Tubulin-Different-Phenotype (%) [4]: 25%
Total Cell Count [4]: 318
Population Apoptotic (%) [5]: 26%
Population Fragmented Nuclei (%) [5]: 18%
Population Healthy Nuclei (%) [5]: 73%
Population Hoechst High Intensity Objects (%) [5]: 3%
Population Membrane Permeable-Phenotype (%) [5]: 1%
Population Mitochondria Different-Phenotype (%) [5]: 15%
Population Mitotic Cells (%) [5]: 73%
Population Normal (%) [5]: 96%
Population Pyknosed Nuclei (%) [5]: 8%
Population Tubulin-Different-Phenotype (%) [5]: 11%
Total Cell Count [5]: 645
Population Apoptotic (%) [6]: 32%
Population Fragmented Nuclei (%) [6]: 6%
Population Healthy Nuclei (%) [6]: 85%
Population Membrane Permeable-Phenotype (%) [6]: 0%
Population Mitochondria Different-Phenotype (%) [6]: 36%
Population Mitotic Cells (%) [6]: 67%
Population Pyknosed Nuclei (%) [6]: 7%
Population Tubulin-Different-Phenotype (%) [6]: 16%
Total Cell Count [6]: 447
Population Apoptotic (%) [7]: 28%
Population Fragmented Nuclei (%) [7]: 6%
Population Healthy Nuclei (%) [7]: 82%
Population Hoechst High Intensity Objects (%) [7]: 8%
Population Membrane Permeable-Phenotype (%) [7]: 0%
Population Mitochondria Different-Phenotype (%) [7]: 42%
Population Mitotic Cells (%) [7]: 71%
Population Normal (%) [7]: 91%
Population Pyknosed Nuclei (%) [7]: 11%
Population Tubulin-Different-Phenotype (%) [7]: 34%
Total Cell Count [7]: 487
Population Apoptotic (%) [8]: 36%
Population Fragmented Nuclei (%) [8]: 10%
Population Healthy Nuclei (%) [8]: 78%
Population Hoechst High Intensity Objects (%) [8]: 6%
Population Mitochondria Different-Phenotype (%) [8]: 63%
Population Mitotic Cells (%) [8]: 63%
Population Normal (%) [8]: 93%
Population Pyknosed Nuclei (%) [8]: 10%
Population Tubulin-Different-Phenotype (%) [8]: 23%
Total Cell Count [8]: 379
Population Apoptotic (%) [9]: 17%
Population Fragmented Nuclei (%) [9]: 20%
Population Healthy Nuclei (%) [9]: 73%
Population Hoechst High Intensity Objects (%) [9]: 2%
Population Membrane Permeable-Phenotype (%) [9]: 1%
Population Mitochondria Different-Phenotype (%) [9]: 15%
Population Mitotic Cells (%) [9]: 82%
Population Normal (%) [9]: 97%
Population Pyknosed Nuclei (%) [9]: 5%
Population Tubulin-Different-Phenotype (%) [9]: 12%
Total Cell Count [9]: 964
Population Apoptotic (%) [10]: 34%
Population Fragmented Nuclei (%) [10]: 13%
Population Healthy Nuclei (%) [10]: 78%
Population Hoechst High Intensity Objects (%) [10]: 3%
Population Mitochondria Different-Phenotype (%) [10]: 22%
Population Mitotic Cells (%) [10]: 65%
Population Normal (%) [10]: 96%
Population Pyknosed Nuclei (%) [10]: 8%
Population Tubulin-Different-Phenotype (%) [10]: 11%
Total Cell Count [10]: 621
Population Apoptotic (%) [11]: 33%
Population Fragmented Nuclei (%) [11]: 14%
Population Healthy Nuclei (%) [11]: 76%
Population Hoechst High Intensity Objects (%) [11]: 2%
Population Membrane Permeable-Phenotype (%) [11]: 0%
Population Mitochondria Different-Phenotype (%) [11]: 28%
Population Mitotic Cells (%) [11]: 66%
Population Normal (%) [11]: 97%
Population Pyknosed Nuclei (%) [11]: 9%
Population Tubulin-Different-Phenotype (%) [11]: 18%
Total Cell Count [11]: 713
Population Apoptotic (%) [12]: 50%
Population Fragmented Nuclei (%) [12]: 13%
Population Healthy Nuclei (%) [12]: 80%
Population Hoechst High Intensity Objects (%) [12]: 3%
Population Membrane Permeable-Phenotype (%) [12]: 1%
Population Mitochondria Different-Phenotype (%) [12]: 33%
Population Mitotic Cells (%) [12]: 50%
Population Normal (%) [12]: 96%
Population Pyknosed Nuclei (%) [12]: 5%
Population Tubulin-Different-Phenotype (%) [12]: 13%
Total Cell Count [12]: 508
